Publication PMC5060091 (ChemMedChem, 2016)
In brackets after ≈: the same amount, converted by molar mass. Several values for one entry are separate records, joined by “and”; a condition that tells them apart may be missing. Equal values may be shown once. Read-outs that look alike come from different tables or passages of the source.

Tests used:
[1] = tested on: Candida albicans ATCC 10231; assay: MIC, broth dilution, strain A; type: cell-based; conditions: for MIC: Candida albicans
Procedure, shortened: (§1)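 Broth dilution MIC assay on the Candida panel: C. albicans strains A–G, C. glabrata (H), C. krusei (I) and C. parapsilosis (J). Test compounds were delivered in DMSO, with DMSO kept below 1% in the assay. The MIC is reported in µg/mL, with µM in parentheses. Reference antifungals (a polyene and four azoles) were run alongside.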

[2] = tested on: C. albicans ATCC MYA-1003(R); assay: MIC, broth dilution, strain G; type: cell-based, Candida albicans; conditions: for MIC: Candida albicans
Procedure, shortened: as §1

[3] = tested on: Aspergillus strains (K–M); assay: MIC against Aspergillus strains; type: cell-based; conditions: read-out: MIC values against Aspergillus strains
C. albicans ATCC 64124 [4] = assay: MIC, broth dilution, strain B; type: cell-based, Candida albicans; conditions: for MIC: Candida albicans
Procedure, shortened: as §1

[5] = tested on: Aspergillus terreus ATCC MYA-3633; assay: MIC, broth dilution, strain M; type: cell-based; conditions: for MIC: Aspergillus terreus
[6] = tested on: C. albicans ATCC MYA-1237(R); assay: MIC, broth dilution, strain F; type: cell-based, Candida albicans; conditions: for MIC: Candida albicans
Procedure, shortened: as §1

[7] = tested on: Aspergillus nidulans ATCC 38163; assay: MIC, broth dilution, strain L; type: cell-based; conditions: for MIC: Aspergillus nidulans
[8] = tested on: C. albicans ATCC 90819(R); assay: MIC, broth dilution, strain D; type: cell-based, Candida albicans; conditions: for MIC: Candida albicans
Procedure, shortened: as §1

[9] = tested on: C. albicans ATCC MYA-2310(S); assay: MIC, broth dilution, strain E; type: cell-based, Candida albicans; conditions: for MIC: Candida albicans
Procedure, shortened: as §1

[10] = tested on: C. albicans ATCC MYA-2876(S); assay: MIC, broth dilution, strain C; type: cell-based, Candida albicans; conditions: for MIC: Candida albicans
Procedure, shortened: as §1

[11] = tested on: C. albicans ATCC MYA-2876(S); conditions: strain C; azoles; previously reported; cited from earlier work
[12] = tested on: C. albicans ATCC MYA-2310(S); conditions: strain E; azoles; previously reported; cited from earlier work
[13] = tested on: C. albicans ATCC 90819(R); conditions: strain D; azoles; previously reported; cited from earlier work
C. albicans ATCC 64124 [14] = conditions: strain B; azoles; previously reported; cited from earlier work
[15] = tested on: C. albicans ATCC MYA-1237(R); conditions: strain F; azoles; previously reported; cited from earlier work
[16] = tested on: Aspergillus nidulans ATCC 38163; conditions: strain L; previously reported; cited from earlier work
[17] = tested on: C. albicans ATCC MYA-1003(R); conditions: strain G; azoles; previously reported; cited from earlier work
[18] = tested on: Aspergillus flavus ATCC MYA-3631; assay: MIC, broth dilution, strain K; type: cell-based; conditions: for MIC: Aspergillus flavus
[19] = tested on: Candida albicans ATCC 10231; conditions: strain A; azoles; previously reported; cited from earlier work
[20] = tested on: murine red blood cells (mRBCs); conditions: data previously presented; cited from earlier work
Candida strains (A–J) = assay: MIC against panel of Candida strains; type: cell-based
Procedure, shortened: as §1

[21] = tested on: C. albicans ATCC 10231 (strain A); assay: ROS induction assay; type: cell-based, Candida albicans; conditions: 1× and 2× MIC, 1-h treatment; H2O2 1 mM
Procedure, shortened: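 C. albicans ATCC 10231 cells were incubated 1 h at 37 °C with test compound at 1× or 2× MIC, with no drug (negative control), or with 1 mM H₂O₂ (positive control). DCFH-DA (40 µg/mL) was then added. ROS were detected and imaged by fluorescence microscopy.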

[22] = tested on: Candida glabrata ATCC 2001; assay: MIC, broth dilution, strain H; type: cell-based; conditions: compounds 1–4n and AmB
Procedure, shortened: as §1

[23] = tested on: C. albicans ATCC 64124 (strain B); assay: Time-kill assay; type: cell-based, Candida albicans
[24] = tested on: Candida parapsilosis ATCC 22019; assay: MIC, broth dilution, strain J; type: cell-based; conditions: compounds 1–4n and AmB
Procedure, shortened: as §1

Candida krusei ATCC 6258 = assay: MIC, broth dilution, strain I; type: cell-based; conditions: compounds 1–4n and AmB
Procedure, shortened: as §1

[25] = read-out: MIC (MIC-2) in µM (parentheses)
[26] = read-out: MIC (MIC-0) in µM (parentheses)
[27] = strain A, compounds 1–4n and AmB
[28] = strain G, compounds 1–4n and AmB
[29] = strain F, compounds 1–4n and AmB
[30] = strain D, compounds 1–4n and AmB
[31] = strain E, compounds 1–4n and AmB
[32] = strain C, compounds 1–4n and AmB

Compound C[C@@H](c1ncncc1F)[C@](O)(Cn1cncn1)c1ccc(F)cc1F [VOR, voriconazole] has an MIC ([1]; ATCC10231, read-out: MIC (MIC-2)) of 7.8 µg/mL, an MIC ([1]; ATCC10231, read-out: MIC (MIC-2) in µM (parentheses)) of 22.3 µM and an MIC ([2]; read-out: MIC (MIC-2)) of 7.8 µg/mL. It also gave an MIC [2, 25] of 22.3 µM, an MIC [3] of 0.03 to 0.24 µg/mL (≈ 0.0859 to 0.687 µM) and an MIC (C. albicans ATCC 64124 [4]; ATCC64124, read-out: MIC (MIC-2)) of over 31.2 µg/mL. It also gave an MIC (C. albicans ATCC 64124 [4]; ATCC64124, read-out: MIC (MIC-2) in µM (parentheses)) of over 89.3 µM, an MIC ([5]; read-out: MIC (MIC-0)) of 0.12 µg/mL and an MIC [5, 26] of 0.34 µM. The MIC ([6]; read-out: MIC (MIC-2)) was 0.975 µg/mL, the MIC [6, 25] was 2.79 µM and the MIC ([7]; ATCC38163, read-out: MIC (MIC-0)) was 0.03 µg/mL. The MIC ([7]; ATCC38163, read-out: MIC (MIC-0) in µM (parentheses)) was 0.09 µM, the MIC ([8]; ATCC90819, read-out: MIC (MIC-2)) was 1.95 µg/mL and the MIC ([8]; ATCC90819, read-out: MIC (MIC-2) in µM (parentheses)) was 5.58 µM. The MIC ([9]; read-out: MIC (MIC-2)) was 1.95 µg/mL, the MIC [9, 25] was 5.58 µM and the MIC ([10]; read-out: MIC (MIC-2)) was 0.975 µg/mL. For the same compound, the MIC [10, 25] was 2.79 µM.

In the case of OC(Cn1cncn1)(Cn1cncn1)c1ccc(F)cc1F [FLC, fluconazole], the “MIC (MIC-2)” value [11] is listed as 15.6 µg/mL (≈ 50.9 µM), the “MIC (MIC-2) in µM (parentheses)” value [11] is listed as 51.0 µM (≈ 15.6 µg/mL) and the “MIC (MIC-2)” value [12] is listed as over 125 µg/mL. The “MIC (MIC-2) in µM (parentheses)” value [12] was over 408 µM, the “MIC (MIC-2)” value [13] was over 125 µg/mL and the “MIC (MIC-2) in µM (parentheses)” value [13] was over 408 µM. For the same compound, the “MIC (MIC-2)” value (C. albicans ATCC 64124 [14]) was over 125 µg/mL and the “MIC (MIC-2) in µM (parentheses)” value (C. albicans ATCC 64124 [14]) was over 408 µM.

For CC[C@@H]([C@H](C)O)n1ncn(-c2ccc(N3CCN(c4ccc(OC[C@@H]5CO[C@@](Cn6cncn6)(c6ccc(F)cc6F)C5)cc4)CC3)cc2)c1=O [POS, posaconazole], the “MIC (MIC-2)” value [11] is listed as 7.8 µg/mL (≈ 11.1 µM), the “MIC (MIC-2) in µM (parentheses)” value [11] is listed as 11.1 µM (≈ 7.78 µg/mL) and the “MIC (MIC-2)” value [15] is listed as 15.6 µg/mL (≈ 22.3 µM). The “MIC (MIC-2) in µM (parentheses)” value [15] was 22.3 µM (≈ 15.6 µg/mL), the “MIC (MIC-0)” value [16] was 0.195 µg/mL (≈ 0.278 µM) and the “MIC (MIC-0) in µM (parentheses)” value [16] was 0.28 µM (≈ 0.196 µg/mL). The “MIC (MIC-2)” value [12] was 31.2 µg/mL (≈ 44.5 µM), the “MIC (MIC-2) in µM (parentheses)” value [12] was 44.5 µM (≈ 31.2 µg/mL) and the “MIC (MIC-2)” value [13] was 31.2 µg/mL (≈ 44.5 µM). The “MIC (MIC-2) in µM (parentheses)” value [13] was 44.5 µM (≈ 31.2 µg/mL), the MIC ([5]; read-out: MIC (MIC-0)) was 0.48 µg/mL and the MIC [5, 26] was 0.68 µM. For the same compound, the “MIC (MIC-2)” value [17] was 15.6 µg/mL (≈ 22.3 µM), the “MIC (MIC-2) in µM (parentheses)” value [17] was 22.3 µM (≈ 15.6 µg/mL) and the MIC ([18]; read-out: MIC (MIC-0)) was 0.24 µg/mL. The MIC [18, 26] was 0.34 µM, the “MIC (MIC-2)” value (C. albicans ATCC 64124 [14]) was over 62.5 µg/mL and the “MIC (MIC-2) in µM (parentheses)” value (C. albicans ATCC 64124 [14]) was over 89.3 µM. The “MIC (MIC-2)” value [19] was 0.5 µg/mL (≈ 0.713 µM) and the “MIC (MIC-2) in µM (parentheses)” value [19] was 0.71 µM (≈ 0.498 µg/mL).

For ebsulfur [Compound 2a], the “concentration until which no significant hemolytic activity was shown” value [20] is listed as 15.6 µg/mL and 68.6 µM, the “MIC (MIC-0)” value [1, 27] is listed as 12.5 µg/mL and the “MIC (MIC-0) in µM (parentheses)” value [1, 27] is listed as 55.0 µM. For the same compound, the “MIC values against Candida strains” value (Candida strains (A–J); strains A, B, C, F, G and J (poorly active)) was at least 12.5 µg/mL, the “MIC values against Candida strains” value (Candida strains (A–J); strains D, E, H and I (active)) was 1.56 to 6.25 µg/mL and the “ROS induction (DCFH-DA fluorescence)” value [21] was “highly fluorescent”. The “MIC (MIC-0)” value [2, 28] was over 12.5 µg/mL, the “MIC (MIC-0) in µM (parentheses)” value [2, 28] was over 55.0 µM and the “MIC (MIC-0) in µM (parentheses)” value (C. albicans ATCC 64124 [4]; strain B, compounds 1–4n and AmB) was over 55.0 µM. For the same compound, the “MIC (MIC-0)” value [22] was 6.25 µg/mL, the “MIC (MIC-0) in µM (parentheses)” value [22] was 27.5 µM and the time-kill effect ([23]; 1× MIC (1 12.5, 2a 12.5, 3a 0.39, AmB 3.9 µg/mL)) was “fungistatic”. For the same compound, the time-kill effect ([23]; 2× MIC (1 25, 2a 25, 3a 0.78, AmB 7.8 µg/mL)) was “fungicidal”, the fungicidal concentration ([23]; time-kill curves) was 25 µg/mL and 110 µM and the “MIC (MIC-0)” value ([5]; strain M, all compounds) was 6.25 µg/mL. The “MIC (MIC-0) in µM (parentheses)” value ([5]; strain M, all compounds) was 27.5 µM, the “MIC (MIC-0)” value [6, 29] was over 12.5 µg/mL and the “MIC (MIC-0) in µM (parentheses)” value [6, 29] was over 55.0 µM. The “MIC (MIC-0)” value [24] was 12.5 µg/mL, the “MIC (MIC-0) in µM (parentheses)” value [24] was 55.0 µM and the “MIC (MIC-0)” value ([7]; strain L, all compounds) was 6.25 µg/mL. For the same compound, the “MIC (MIC-0) in µM (parentheses)” value ([7]; strain L, all compounds) was 27.5 µM, the “MIC (MIC-0)” value [8, 30] was 3.13 µg/mL and the “MIC (MIC-0) in µM (parentheses)” value [8, 30] was 13.8 µM. The “MIC (MIC-0)” value ([18]; strain K, all compounds) was 6.25 µg/mL, the “MIC (MIC-0) in µM (parentheses)” value ([18]; strain K, all compounds) was 27.5 µM and the “MIC (MIC-0)” value (Candida krusei ATCC 6258) was 3.13 µg/mL. For the same compound, the “MIC (MIC-0) in µM (parentheses)” value (Candida krusei ATCC 6258) was 13.8 µM, the “MIC (MIC-0)” value [9, 31] was 6.25 µg/mL and the “MIC (MIC-0) in µM (parentheses)” value [9, 31] was 27.5 µM. The “MIC (MIC-0)” value [10, 32] was 12.5 µg/mL and the “MIC (MIC-0) in µM (parentheses)” value [10, 32] was 55.0 µM.
